Active and inactive are the calls of the source. The rule behind the calls is not given here.
How the values were obtained:
[1] = system: Leishmania amazonensis; assay: Induction of membrane potential depolarization in Leishmania amazonensis MHOM/BR/75/LTB0016 promastigotes assessed as reduction in mitochondrial membrane potential at 20 uM incubated for 24 hrs by JC1 dye based fluorescence assay; conditions: MHOM/BR/75/LTB0016, 24 h, read-out: INH
[2] = system: Leishmania braziliensis; assay: Induction of intracellular ROS generation in Leishmania braziliensis promastigotes at 500 uM incubated for 72 hrs by H2DCFDA dye based assay
[3] = system: Leishmania amazonensis; assay: Antiparasitic activity against Leishmania amazonensis MHOM/BR/75/LTB0016 promastigotes assessed as inhibition of cellular proliferation incubated for 24 hrs by CFSE staining based flow cytometry; type: functional, organism-based
How it was run: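 Promastigotes (2.5 × 10^7 cells/mL) were washed in PBS and stained with 10 μM CFSE in PBS/0.1% albumin for 15 min at 26 °C. Staining was stopped with ice-cold medium. Cells were resuspended at 1.0 × 10^6 cells/mL with compound (3−96 μM) or 0.2% DMSO for 24 h at 26 °C. Fluorescence was read by flow cytometry. Histograms are representative of three experiments.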

[4] = system: Leishmania amazonensis; assay: Induction of ultrastructural alterations in Leishmania amazonensis MHOM/BR/75/LTB0016 promastigotes assessed as inner mitochondrial membrane damage with washed-out matrix appearance and decreased matrix electron density at 12 to 96 uM incubated for 24 hrs by transmission electron microscopy; type: functional, organism-based
How it was run: (§1)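 Promastigotes (5 × 10^6 cells/mL) were treated for 24 h at 26 °C in Schneider medium with compound at 12, 24 or 96 μM. They were fixed in 2.5% glutaraldehyde in 0.1 M cacodylate (pH 7.2) for 40 min and postfixed in 1% OsO4, 0.8% potassium ferricyanide and 2.5 mM CaCl2 for 20 min. Cells were acetone-dehydrated and resin-embedded. Ultrathin sections were stained with uranyl acetate and lead citrate and examined by transmission electron microscopy.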

[5] = system: Leishmania amazonensis; assay: Induction of ultrastructural alterations in Leishmania amazonensis MHOM/BR/75/LTB0016 promastigotes assessed as cytoplasmic vacuolization at 12 uM incubated for 24 hrs by transmission electron microscopy
[6] = system: Leishmania amazonensis; assay: Antiparasitic activity against Leishmania amazonensis MHOM/BR/75/LTB0016 promastigotes assessed as inhibition of cellular proliferation at 96 uM incubated for 24 hrs by Neubauer chamber based assay; type: functional; conditions: MHOM/BR/75/LTB0016, 24 h
How it was run: (§2)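 Strain MHOM/BR/75/LTB0016 promastigotes were grown at 26 °C in Schneider medium (pH 7.2) with 10% heat-inactivated FCS, penicillin and streptomycin. They were seeded at 1.0 × 10^6 cells/mL with compound (3−96 μM) or DMSO vehicle (0.2% final) for 24 h at 26 °C. Density was counted in a Neubauer chamber. IC50 came from logarithmic regression. Mean ± SE of three experiments.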

[7] = system: Leishmania amazonensis; assay: Induction of ultrastructural alterations in Leishmania amazonensis MHOM/BR/75/LTB0016 promastigotes assessed as appearance of endoplasmic profiles surrounding cellular structures and cytosolic vacuolization at 12 uM incubated for 24 hrs by transmission electron microscopy; type: functional, organism-based; how it was run: as §1
[8] = system: Leishmania amazonensis; assay: Antiparasitic activity against Leishmania amazonensis MHOM/BR/75/LTB0016 promastigotes assessed as inhibition of cellular proliferation incubated for 48 hrs by CFSE staining based flow cytometry; type: functional, organism-based; conditions: MHOM/BR/75/LTB0016, 48 h
[9] = system: Leishmania amazonensis; assay: Induction of intracellular ROS generation in Leishmania amazonensis MHOM/BR/75/LTB0016 promastigotes at 96 uM incubated for 24 hrs in presence of NAC by H2DCFDA dye based assay; type: functional, organism-based
How it was run: (§3)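 Cultures held GSH, GSSG or NAC (300 μM final, in PBS) together with 96 μM compound or 0.2% DMSO for 24 h at 26 °C in Schneider medium. Cells were then stained with H2DCFDA (20 μM, 20 min, 26 °C, in HBSS) and read by flow cytometry. Results are fold ROS increase versus control, mean ± SE of three experiments.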

[10] = system: Leishmania amazonensis; assay: Induction of membrane potential depolarization in Leishmania amazonensis MHOM/BR/75/LTB0016 promastigotes assessed as reduction in mitochondrial membrane potential at 96 uM incubated for 24 hrs by JC1 dye based fluorescence assay; type: functional; conditions: MHOM/BR/75/LTB0016, 24 h
How it was run: (§4)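 Promastigotes (5 × 10^6 cells/mL) were treated for 24 h with compound (3−96 μM) or 0.2% DMSO, then resuspended in HBSS at 1 × 10^7 cells/mL. They were stained with JC-1 (10 μg/mL, 10 min, 26 °C) and washed twice. Emission was read at 590 and 530 nm (excitation 480 nm), and the 590/530 ratio gives relative ΔΨm. FCCP 20 μM for 20 min served as positive control. Mean ± SE of three experiments.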

[11] = system: Leishmania amazonensis; assay: Antiparasitic activity against Leishmania amazonensis MHOM/BR/75/LTB0016 promastigotes assessed as inhibition of cellular proliferation at 96 uM incubated for 24 hrs in presence of 300 uM GSSG by Neubauer chamber based assay; type: functional, organism-based
How it was run: (§5)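 Promastigotes were preincubated with GSH, GSSG or NAC (300 μM final, in PBS) and then grown 24 h at 26 °C in Schneider medium with 96 μM compound (in DMSO) or vehicle (0.2% DMSO). Proliferation was counted in a Neubauer chamber. Mean ± SE of three experiments.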

[12] = system: Leishmania amazonensis; assay: Antiparasitic activity against Leishmania amazonensis MHOM/BR/75/LTB0016 promastigotes assessed as inhibition of cellular proliferation at 96 uM incubated for 24 hrs in presence of 300 uM GSH by Neubauer chamber based assay; type: functional, organism-based; how it was run: as §5
[13] = system: Leishmania amazonensis; assay: Induction of ultrastructural alterations in Leishmania amazonensis MHOM/BR/75/LTB0016 promastigotes assessed as concentric membrane structures formation inside organelle at 12 to 96 uM incubated for 24 hrs by transmission electron microscopy; type: functional, organism-based; how it was run: as §1
[14] = system: Leishmania amazonensis; assay: Antiparasitic activity against Leishmania amazonensis MHOM/BR/75/LTB0016 promastigotes assessed as inhibition of cellular proliferation incubated for 24 hrs by Neubauer chamber based assay; type: functional, organism-based; how it was run: as §2
[15] = system: Leishmania amazonensis; assay: Induction of intracellular ROS generation in Leishmania amazonensis MHOM/BR/75/LTB0016 promastigotes at 96 uM incubated for 24 hrs in presence of GSSG by H2DCFDA dye based assay; type: functional, organism-based; how it was run: as §3
[16] = system: Leishmania amazonensis; assay: Induction of intracellular ROS generation in Leishmania amazonensis MHOM/BR/75/LTB0016 promastigotes at 96 uM incubated for 24 hrs in presence of GSH by H2DCFDA dye based assay; type: functional, organism-based; how it was run: as §3
[17] = system: Leishmania amazonensis; assay: Induction of intracellular ROS generation in Leishmania amazonensis MHOM/BR/75/LTB0016 promastigotes incubated for 24 hrs by H2DCFDA dye based assay; type: functional, organism-based
How it was run: (§6)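 Promastigotes (5 × 10^6 cells/mL) were cultured 24 h at 26 °C with compound (3−96 μM) or vehicle, then resuspended in HBSS at 1 × 10^7 cells/mL. They were loaded with 20 μM H2DCFDA for 20 min at 26 °C and read by flow cytometry. Results are fold increase over control, mean ± SE of three experiments.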

[18] = system: Leishmania amazonensis; assay: Induction of ultrastructural alterations in Leishmania amazonensis MHOM/BR/75/LTB0016 promastigotes assessed as rupture of trans-Golgi network at 24 uM incubated for 24 hrs by transmission electron microscopy
[19] = system: Leishmania amazonensis; assay: Induction of ultrastructural alterations in Leishmania amazonensis MHOM/BR/75/LTB0016 promastigotes assessed as extensive swelling of parasite mitochondria at 12 to 96 uM incubated for 24 hrs by transmission electron microscopy; type: functional, organism-based; how it was run: as §1
[20] = system: Leishmania amazonensis; assay: Antiparasitic activity against Leishmania amazonensis MHOM/BR/75/LTB0016 promastigotes assessed as inhibition of cellular proliferation at 96 uM incubated for 24 hrs in presence of 300 uM NAC by Neubauer chamber based assay; type: functional, organism-based; how it was run: as §5
[21] = system: Leishmania amazonensis; assay: Induction of membrane potential depolarization in Leishmania amazonensis MHOM/BR/75/LTB0016 promastigotes assessed as reduction in mitochondrial membrane potential incubated for 24 hrs by JC1 dye based fluorescence assay; type: functional, organism-based; how it was run: as §4
[22] = system: Leishmania amazonensis; assay: Induction of ultrastructural alterations in Leishmania amazonensis MHOM/BR/75/LTB0016 promastigotes assessed as washed-out appearance of mitochondria matrix and loss of cristae at 96 uM incubated for 24 hrs by transmission electron microscopy; type: functional, organism-based; how it was run: as §1
[23] = system: Leishmania amazonensis; assay: Induction of intracellular ROS generation in Leishmania amazonensis MHOM/BR/75/LTB0016 promastigotes at 96 uM incubated for 24 hrs by H2DCFDA dye based assay; type: functional; how it was run: as §6
[24] = system: Leishmania amazonensis; assay: Induction of intracellular ROS generation in Leishmania amazonensis MHOM/BR/75/LTB0016 promastigotes at 96 uM incubated for 48 hrs by H2DCFDA dye based assay; type: functional

SMILES: N#CC(C#N)=NNc1ccc(OC(F)(F)F)cc1
- inhibition at 20 µM [1]: 79.8%

SMILES: O=C(O[C@@H]1Cc2c(O)cc(O)cc2O[C@@H]1c1cc(O)c(O)c(O)c1)c1cc(O)c(O)c(O)c1 [EPIGALOCATECHIN GALLATE]
- fold change (FC) [2]: 2.9

SMILES: O=c1cc(-c2ccc(O)cc2)oc2cc(O)cc(O)c12 [APIGENIN]
- inhibition [3]: Dose-dependent effect
- Activity [4]: Active
- Activity [5]: Active
- inhibition at 96 µM [6]: 75%
- Activity [7]: Active
- IC50 [8]: 31.4 µM
- Activity [9]: inactive
- inhibition at 96 µM [10]: 78.3%
- Activity [11]: Active
- Activity [12]: inactive
- Activity [13]: Active
- inhibition [14]: Dose-dependent effect
- IC50 ([14]; MHOM/BR/75/LTB0016, 24 h): 23.7 µM
- Activity [15]: Active
- Activity [16]: inactive
- Activity [17]: Dose-dependent effect
- Activity [18]: Active
- Activity [19]: Active
- Activity [20]: inactive
- Activity [21]: Dose-dependent effect
- Activity [22]: Active
- fold change (FC) [23]: 2.9

SMILES: O=c1c(O)c(-c2ccc(O)c(O)c2)oc2cc(O)cc(O)c12 [QUERCETIN]
- fold change (FC) [24]: 4.4

— ChEMBL document CHEMBL3580591, “Effect of Apigenin on Leishmania amazonensis Is Associated with Reactive Oxygen Species Production Followed by Mitochondrial Dysfunction” (J Nat Prod, 2015)
